Data on eight compounds can be found in ChEMBL document CHEMBL3091283, “Selective cannabinoid receptor type 2 (CB2) agonists: optimization of a series of purines leading to the identification of a clinical candidate for the treatment of osteoarthritic pain” (J Med Chem, 2013).

As a reminder, the solubility is the dissolved amount per volume that the medium holds. Low values mean little dissolved substance, high ones much dissolved substance. As a reminder, the AUC is the area under the concentration-time curve, a measure of exposure. The low end stands for less exposure, the high end for more exposure. For orientation: bioavailability means the share of a dose that reaches the circulation, judged against a reference dose that is usually intravenous. Read a high bioavailability as much systemic uptake. What is called Cmax is the peak of the concentration-time curve. For orientation: logP means the decadic logarithm of the partition coefficient of the neutral form, usually between octanol and water.

A value given as a limit tells only on which side of the number the result lay.

Series [1] is described as follows: Aqueous solubility in simulated GI fluid at pH 6.8. It is filed as physicochemical.
A short description of series [2]: AUC in Sprague-Dawley rat at 3 mg/kg, po. It is filed as ADME, organism-based. Also noted: dose 3 mg/kg, route oral. The note with it: plasma.
Series [3] is described as follows: Oral bioavailability in Beagle dog at 3 mg/kg. Particulars: in vivo. The series is classed as ADME, organism-based, Canis lupus familiaris. A digest of the protocol:
(§1)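 Male beagle dogs given 1 mg/kg iv and 3 mg/kg po. Plasma PK parameters derived: clearance, volume of distribution, oral half-life, AUC, Cmax and oral bioavailability.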

A short description of series [4]: Volume of distribution in Sprague-Dawley rat at 1 mg/kg, iv. The series is classed as ADME, organism-based. Also noted: dose 1 mg/kg, route intravenous. The note with it: in vivo. A digest of the protocol: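 Male Sprague–Dawley rats were given 1 mg/kg iv. Clearance and volume of distribution were derived from plasma pharmacokinetics.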
Series [5] in a line: AUC in Beagle dog at 1 mg/kg, iv and 3 mg/kg, po. It is filed as ADME, organism-based, Canis lupus familiaris. Particulars: plasma. A digest of the protocol: as §1
The nature of series [6]: Cmax in Beagle dog at 1 mg/kg, iv and 3 mg/kg, po. The series is classed as ADME, organism-based, Canis lupus familiaris. The note with it: in vivo. In outline:
as §1

Series [7] can be described thus: Cmax in Sprague-Dawley rat at 1 mg/kg, iv and 1 mg/kg, po. Particulars: in vivo. The series is classed as ADME, organism-based. A digest of the protocol: (§2)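 Male Sprague-Dawley rats dosed 1 mg/kg iv and 1 mg/kg po. Clearance, volume of distribution, oral half-life, AUC, Cmax and bioavailability calculated from plasma levels.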
For series [8], the system named is MDR1. In words: MDR1-mediated transport in MDCK cells assessed as permeability from basolateral to apical side at 5 uM. Particulars: dog, read-out: permeability. The series is classed as ADME, cell-based, Canis lupus familiaris. A digest of the protocol: (§3)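 Transport measured across MDCK-MDR1 monolayers at 5 μM, with and without inhibitor. A→B and B→A fluxes recorded in cm/s × 10−6; efflux ratio taken as B→A over A→B.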

Series [9] has as its system MDR1. In words: MDR1-mediated transport in MDCK cells assessed as permeability from apical to basolateral side at 5 uM. It is filed as ADME, cell-based, Canis lupus familiaris. Particulars: dog, read-out: permeability. In outline:
as §3

Series [10] in a line: Oral bioavailability in Sprague-Dawley rat at 1 mg/kg. The note with it: in vivo. The series is classed as ADME, organism-based. In outline: as §2
A short description of series [11]: AUC in Sprague-Dawley rat at 1 mg/kg, iv and 1 mg/kg, po. It is filed as ADME, organism-based. The note with it: plasma. In outline: as §2
Series [12] can be described thus: Volume of distribution in Beagle dog at 1 mg/kg, iv and 3 mg/kg, po. The series is classed as ADME, organism-based, Canis lupus familiaris. Particulars: in vivo. A digest of the protocol: as §1
Series [13] in a line: Lipophilicity, log P of the compound. It is filed as physicochemical. The note with it: octanol/water.
Series [14] can be described thus: Ratio of drug level in brain to plasma in rat. Particulars: read-out: BPR. The series is classed as ADME.

Turning to `CCN1CCN(c2nc(C)nc3c2nc(-c2ccccc2Cl)n3C)CC1.Cl`, the solubility in [1] is above 100 µM.

In series [2], `CCN1CCN(c2nc(C)nc3c2nc(-c2ccccc2Cl)n3CCOC)CC1.Cl` returned an AUC below 50 ng·h/mL.

For `Cc1nc(N2CCN(C)CC2)c2nc(-c3ccccc3Cl)n(CCS(C)(=O)=O)c2n1.Cl`, in series [1], the solubility was above 100 µM. For the same compound, the bioavailability in series [3] was found to be 60%; in series [10], 43%. The Vd is 1.9 L/kg in [4] and 9.2 L/kg in [12]. Moreover, the area under the curve (AUC) in series [5] worked out at 286 ng·h/mL; in [11], 312 ng·h/mL. The Cmax in series [6] stood at 62 ng/mL; in series [7], 76 ng/mL. Moreover, the Papp B→A at 5 µM in the series on MDR1 [8] stood at 43 ×10⁻⁶ cm/s. Also, the Papp A→B at 5 µM in the series with MDR1 [9] was determined as 42 ×10⁻⁶ cm/s.

`Cc1nc(N2CCN(C)CC2)c2nc(-c3ccccc3Cl)n([C@@H]3CCOC3)c2n1` yielded a log partition coefficient (logP) in [13] of 3.2.

For the compound `COCCn1c(-c2ccccc2Cl)nc2c(N3CCN(CCF)CC3)nc(C)nc21.Cl`, in series [2], the exposure (AUC) is below 50 ng·h/mL.

Regarding `CCN1CCN(c2nc(C)nc3c2nc(-c2ccccc2Cl)n3CC2CCOCC2)CC1.Cl`, in [4], the Vd was 5 L/kg. In [13], this compound gave a logP of 3.4. The compound further yielded a bioavailability in series [10] of 27%.

For the compound `Cc1nc(N2CCN(C)CC2)c2nc(-c3ccccc3Cl)n(C3CCOCC3)c2n1.Cl`, in series [1], the solubility was above 100 µM. The bioavailability in series [3] stood at 76%; in [10] it was 67%. Moreover, in series [14], the Kp turned out to be 0.9. For the same compound, the Vd in series [4] is 6 L/kg; in [12] it was 5.5 L/kg. Also, the logP in series [13] came to 3.1. For the same compound, the AUC is 1940 ng·h/mL in series [5] and 265 ng·h/mL in [11]. Besides, the Cmax was found to be 352 ng/mL in series [6] and 60 ng/mL in series [7]. Further, the Papp B→A at 5 µM with MDR1 [8] came out at 3.1 ×10⁻⁶ cm/s. The Papp A→B at 5 µM in the series on MDR1 [9] came out at 3.1 ×10⁻⁶ cm/s.

As for `CCN1CCN(c2nc(C)nc3[nH]c(-c4ccccc4Cl)nc23)CC1`, the lipophilicity (logP) in series [13] was found to be 3.7.
